Only a selection was taken, and hits are over-represented in it overall.
Redox H2O2 prof: compounds producing H2O2 with reducing agent – biochemical, NIH compound library profiling, artefact control for MLSCN library redox annotation, primary screen. 200,000 compounds, 0.03% hits. AID 878, 2007. DTT-dependent redox cycling H2O2, phenol red/HRP absorbance; 100% = 100 µM peroxide control, 0% = buffer. activation, % at 10 µM;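 active = activation of at least 50% relative to the plate's high and low controls in the primary single-dose screen; inactive = activation below 50%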;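 also: compound incubated with DTT at 0.8 mM final as the reducing agent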
Lmaj promast: Leishmania major promastigote growth inhibition, primary screen | Leishmania major promastigotes, resazurin fluorescence viability | inhibition, % at 10 µM | 200,000 compounds, 9% hits;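 also: promastigotes grown with compound for 44 hours at 28 °C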
Diaph inh CS: diaphorase inhibitors and chemical oxidizers, primary screen, counter-screen for diaphorase-coupled primary assays, biochemical, uHTS, resorufin fluorescence | inhibition, % at 20 µM | 190,000 compounds, 0.69% hits | diaphorase resazurin-to-resorufin fluorescence, NADH, 16 min; bacterial (C. kluyveri) enzyme, not human;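 active = primary screen inhibition at 20 µM above a set limit, cut at about 50% in these data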;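 also: plate controls were DMSO with full reaction for no effect and wells lacking NADH for full effect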
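Test system: Clostridium kluyveri diaphorase enzyme / Quantity: diaphorase at 0.14 U/mL in enzyme working solution / Incubation: 16-min room-temperature incubation before reading / Benchmarks: NADH-free wells as positive control, DMSO-only neutral wells / Signal: resorufin fluorescence 544/590 nm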
PfG6PD inh: PfG6PD enzyme inhibitors, primary screen, biochemical, fluorescence intensity, uHTS; AID 504690, 2011; 350,000 compounds, 0.78% hits; PfGluPho enzyme, NADPH resazurin-diaphorase fluorescence; inhibition, % at 20 µM;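 active = inhibition reaching at least a set limit at 20 µM in the primary screen, cut at about 59% in these data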;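 also: 0% = DMSO wells with substrate and 100% = DMSO wells lacking glucose-6-phosphate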
G6PDH counter: L. mesenteroides G6PDH inhibitors, counter-screen for G6PDH-coupled screening assays, biochemical, Leuconostoc mesenteroides enzyme; AID 1020, 2008; inhibition, % at 5 µM; Purified L. mesenteroides G6PDH, diaphorase/resazurin coupled fluorescence, 45 min; 200,000 compounds, 0.12% hits; glucose-6-phosphate dehydrogenase [Leuconostoc mesenteroides]
Diaph act CS: compounds boosting diaphorase resazurin reduction – biochemical, uHTS, resorufin fluorescence, counter-screen for diaphorase-coupled primary assays, primary screen; Diaphorase/resazurin coupled assay, 16 min; hits give high values; 1 = vehicle wells, 0 = NADH-free wells; activation factor at 20 µM; AID 1229, 2008; 190,000 compounds, 0.005% hits;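 active = diaphorase activity raised at least twofold by the compound at 20 µM; inactive = activation factor below 2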
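Assay system: Purified diaphorase enzyme from Clostridium kluyveri | Amount: Enzyme 0.07 U/mL final | Dosing: Compound 20 µM once, DMSO 1% | Timing: 16 min reaction at room temperature | Detection: Fluorescence, excitation 544 nm and emission 590 nm | Evaluation: Higher resorufin formation from activation or reduction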
Active calls of the source: *; · = no result shown. Rule as the data show it, unless noted: active = inhibition above about 50%; inactive = the rest.

SMILES | Redox H2O2 prof | Lmaj promast | Diaph inh CS | PfG6PD inh | G6PDH counter | Diaph act CS
CC1Cc2ccccc2N1CC(=O)NC(=O)NC(C)(C)C (stereo not given) | 0 | 2 | 9 | 2 | 2 | 0.9
O=C(NC1CCCc2ccccc21)C(Cc1ccccc1)NS(=O)(=O)c1cccs1 (stereo not given) | 0 | 77* | 7 | -1 | 0 | 0.9
CC1CC(C)CN(S(=O)(=O)c2cccc(C(=O)N3CCN(c4ccc(F)cc4)CC3)c2)C1 (stereo not given) | · | · | · | 8 | · | ·
Cc1ccc(NC(=O)c2cccc3c2-c2ccccc2C3=O)cc1C | 0 | 2 | 18 | 17 | -1 | 0.8
CCOC(=O)c1c(-c2ccccc2)csc1NC(=O)c1ccc(S(=O)(=O)N2CCOCC2)cc1 | -1 | 9 | 19 | -1 | -1 | 0.8
O=C(Nc1ccc2c(c1)OCCO2)c1cc2sccc2n1Cc1ccccc1 | 3 | 47 | 25 | 39 | 3 | 0.8
Cc1ccc(C)c(N2CCN(C(=O)C3CCN(S(=O)(=O)c4c(C)noc4C)CC3)CC2)c1 | · | · | · | -5 | · | ·
Brc1ccc(-c2ccc(/C=N/Nc3nncc(-c4ccccc4)n3)o2)cc1 | 0 | 0 | 8 | -3 | 3 | 0.9
CC(C)N1CCc2c(sc(NC(=O)c3nc4ccccc4s3)c2C(N)=O)C1 | 8 | 24 | 48 | 34 | 3 | 0.5
O=C(CN1C2=NCCCN2c2ccccc21)c1cccs1 | 0 | -10 | 7 | -8 | 4 | 0.9
CCOC(=O)c1c(NC(=S)Nc2ccccc2)sc2c1CCN(CCc1ccccc1)C2 | 1 | 79* | 13 | · | 7 | 0.9
CN=c1scc(-c2ccccc2F)n1/N=C/c1ccc[nH]1 | -1 | 12 | 27 | 7 | 8 | 0.7
Cc1ccccc1OCc1nc(-c2ccc(NC(=O)c3cccs3)cc2)no1 | 1 | 71* | 6 | 5 | 0 | 0.9
Cc1ccc(C(=O)Nc2ccc(C(=O)N/N=C/c3c[nH]c4ccccc34)cc2)cc1 | 0 | 73* | 27 | -3 | -15 | 0.7
O=S(=O)(c1ccc2ccccc2c1)N1CCCCCC1 | 0 | -6 | · | -10 | 13 | ·
CCC(C)(C)NC(=O)CN(C(=O)c1csnn1)c1ccccc1-c1ccccc1 | 0 | 3 | -3 | 7 | 8 | 1
CN(C)CCC1CCN(c2cc(C#N)c(C#N)cc2[N+](=O)[O-])CC1 | 2 | 55* | 5 | -1 | 0 | 1
CCC(C)(C)n1nnnc1CN(Cc1cc2cc(OC)ccc2[nH]c1=O)C1CCCC1 | 4 | 98* | 25 | 7 | -1 | 0.7
CC(=O)N1CCc2c(sc3c2c(=O)n(-c2ccccc2)c(=O)n3Cc2ccccc2Cl)C1 | 0 | 98* | 7 | -4 | 0 | 0.9
CCOC(=O)C1=C(O)/C(=C/c2ccc(OCC(=O)O)c(OCC)c2)SC1=Nc1ccc(OC)cc1 | 0 | 62* | 47 | 9 | 11 | 0.5
O=C(Nc1ccc(Br)cc1F)c1ccc2c(c1)N(Cc1ccccc1)C(=O)CS2=O (stereo not given) | 0 | 100* | 17 | 25 | 8 | 0.8
COC(=O)CCC(=O)OC1(C)C(=O)C2=CN(CCc3c[nH]c4ccccc34)C(c3ccc(OC)cc3)=CC2=C(Br)C1=O (stereo not given) | · | · | · | 53 | · | ·
CC(C)(C)[C@@H]1C=C(C(=O)NC2CC2)O[C@H](OCc2ccc(CO)cc2)C1 | -1 | 99* | 31 | 8 | 5 | 0.7
CC1=C(C(=O)OCc2ccccc2)C(c2cccnc2)c2c(n(C)c(=O)n(C)c2=O)N1 (stereo not given) | -4 | 75* | 17 | -15 | 4 | 0.8
Cc1cc(C)c2c3c(sc2n1)C(c1cccc(F)c1)C(C#N)=C(N)O3 (stereo not given) | 2 | 89* | 29 | 26 | -5 | 0.7
SMILES | Redox H2O2 prof | Lmaj promast | Diaph inh CS | PfG6PD inh | G6PDH counter | Diaph act CS
CCCC(c1nnnn1C1CCCCC1)N1CCN(C2CCCC2)CC1 (stereo not given) | -3 | -6 | 4 | 1 | 7 | 1
CCCc1ccc(-c2cc(C(=O)N/N=C/c3ccc([N+](=O)[O-])o3)c3ccccc3n2)cc1 | 0 | 100* | 13 | -9 | -2 | 0.9
O=S(=O)(Nc1ccc2c(c1)nc1n2CCN(Cc2ccccc2)C1)c1ccccc1 | 1 | 98* | 9 | 57 | 6 | 0.9
Cc1ccc(OCc2cc(C(=O)N3CCCC(O)C3)no2)cn1 (stereo not given) | · | · | · | 4 | · | ·
CC(C)c1ccc(NC(=S)NC2CCN(Cc3ccccc3)CC2)cc1 | 0 | 92* | 12 | -4 | -4 | 0.9
Cc1cccnc1Nc1nc(-c2ccc(O)c(O)c2)cs1 | 0 | 58* | 48 | 40 | 18 | 0.5
CS(=O)(=O)N1CCCC(C(=O)NCCN2CCC(Cc3ccccc3)CC2)C1 (stereo not given) | -1 | 89* | 9 | -1 | -24 | 0.9
O=C(C1CCC(Cn2c(=S)[nH]c3ccccc3c2=O)CC1)N1CCN(c2ccccn2)CC1 (stereo not given) | 0 | 99* | 35 | 10 | 4 | 0.7
Cc1cc2n(n1)C(c1ccc3c(c1)OCO3)Nc1c(C)cccc1-2 (stereo not given) | 1 | 99* | 9 | 7 | -3 | 0.9
Cc1cc(C)c(S(=O)(=O)c2cccc(Cl)c2)c(Cl)n1 | -1 | 4 | 2 | 0 | 4 | 1
COc1cc(NC(=O)Cn2ncc(Cl)c(Cl)c2=O)c(C)cc1[N+](=O)[O-] | 1 | 89* | 10 | 14 | 8 | 0.9
CCCN(CC(=O)Nc1ccccc1OC)C(=O)C1=COCCO1 | · | · | · | -4 | · | ·
CCc1cc(C(=O)COc2ccccc2F)c(O)cc1O | -1 | -1 | 20 | -2 | 18 | 0.8
C=CCN1C(=O)C2(/C(=C(\O)c3ccc4c(c3)OCCO4)C(=O)C(=O)N2CCCOC)c2ccccc21 (stereo not given) | 0 | 5 | -2 | -13 | 25 | 1
CN(C)C(=O)c1ccc2c(c1[N+](=O)[O-])C(=O)c1ccccc1C2=O | -1 | 33 | 25 | 32 | 35 | 0.8
Nc1ccnc(=O)[nH]1 | · | · | · | 8 | · | ·
COc1cccc(CNC(=O)COC(=O)c2cc([N+](=O)[O-])ccc2N2CCCC2)c1 | · | · | · | 13 | · | ·
CC(C)CC(c1nnnn1C1CCCCC1)N1CCN(c2ncccn2)CC1 (stereo not given) | 1 | 63* | 2 | 8 | 16 | 1
CCc1ccc(-c2ccc(C(=O)C(F)(F)F)[nH]2)cc1 | 2 | 2 | 4 | 14 | 6 | 1
O=C1C(Cl)=C(N2CCN(Cc3ccccc3)CC2)C(=O)N1Cc1ccccc1 | -4 | 92* | 16 | 9 | 6 | 0.8
Cc1cc(=O)oc2cc(OCc3ccc(C(=O)N4CCN(c5ccc([N+](=O)[O-])cc5)CC4)cc3)ccc12 | 0 | 12 | 10 | 18 | 9 | 0.9
Cc1[nH]c2ccc(F)cc2c1CCN(Cc1cccnc1)C(=S)Nc1ccc(F)cc1 | 0 | 100* | -4 | 27 | 4 | 1
O=C(NCCCN1CCCC1)C1CCN(C(=O)c2cc3sccc3n2Cc2ccc(F)cc2)CC1 | 0 | 93* | -2 | 2 | 3 | 1

Compound activity (PubChem)
